{
  "source": "paper PMC8799559",
  "about": "(Advances in Therapy, 2021)",
  "key": {"[1]": {"tested_on": "circulating lymphocyte counts", "conditions": "cited from earlier work"}, "[2]": {"assay": "Population pharmacokinetics", "assay_type": "in vivo, human", "summary_of_the_method": "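Plasma drug measured by validated LC-MS/MS; LLOQ 2.08 or 2.18 ng/mL. Intensive sampling on cycle 1 day 4 and cycle 2 day 1, pre-dose to 8 h post-dose, plus pre-dose samples on cycle 1 day 8 and cycle 2 day 10. Prior model built on 505 subjects from eight studies applied by nonlinear mixed-effects (FOCEI). Checked by diagnostic plots, VPCs and NPDE.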"}, "[3]": {"conditions": "phase 3 MURANO study, R/R CLL ref 19; cited from earlier work"}, "1L DLBCL": {"tested_on": "1L DLBCL", "assay_type": "in vivo, human", "conditions": "all-comers and BCL-2-IHC-positive subpopulations, logistic regression", "summary_of_the_method": "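Phase 2 1L DLBCL patients (n = 199) given 800 mg test compound on a 10/21-day schedule with R-CHOP. PET-CT complete response assessed at the end-of-treatment visit, 6–8 weeks from day 1 of the last cycle. Logistic regression (logit link) on nominal AUCss; α = 0.05 for the exposure coefficient. Covariates added by forward stepwise selection at α = 0.01.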"}, "tumor size": {"tested_on": "tumor size", "conditions": "cited from earlier work"}, "[4]": {"conditions": "legacy model, 50 subjects receiving venetoclax + R ref 13; cited from earlier work"}, "[5]": {"conditions": "fixed at legacy model estimate ref 13, cited from earlier work"}, "[6]": {"conditions": "food effect on relative bioavailability"}},
  "data": [
    {"smiles": "CC1(C)CCC(CN2CCN(c3ccc(C(=O)NS(=O)(=O)c4ccc(NCC5CCOCC5)c([N+](=O)[O-])c4)c(Oc4cnc5[nH]ccc5c4)c3)CC2)=C(c2ccc(Cl)cc2)C1", "note": "[venetoclax]", "values": [
      {"measurement": "EC50 for circulating lymphocyte counts", "setting": "[1]", "value": 0.00863, "unit": "µg/mL"},
      {"measurement": "half-life", "setting": "[2]; human, plasma, oral", "value": 25.2, "unit": "h"},
      {"measurement": "θV2/F,GO27878 (study effect on V2/F)", "setting": "[2]; multiplicative CAVALLI study effect relative to legacy model", "value": 2.33},
      {"measurement": "Increase in CL/F for venetoclax when co-administered with R", "setting": "[3]", "value": 7, "unit": "%"},
      {"measurement": "Association between venetoclax AUCss nominal and PET-CR rates", "setting": "1L DLBCL", "value": "No clear association"},
      {"measurement": "EC50 for tumor size", "setting": "tumor size", "value": 0.146, "unit": "µg/mL"},
      {"measurement": "Increase of venetoclax CL/F by concomitant R administration", "setting": "[4]", "value": 1.21, "unit": "fold"},
      {"measurement": "θCL/F, moderate CYP3A inhibitor", "setting": "[5]; covariate effect on CL/F", "value": 0.84},
      {"measurement": "θCL/F, strong CYP3A inhibitor", "setting": "[5]; covariate effect on CL/F", "value": 0.18},
      {"measurement": "θCL/F,OATP1B3 inhibitor", "setting": "[5]; covariate effect on CL/F", "value": 0.85},
      {"measurement": "θV2/F, CLL/SLL/NHL", "setting": "[5]; covariate effect on V2/F", "value": 1.71},
      {"measurement": "θV2/F,SEX=female", "setting": "[5]; covariate effect on V2/F", "value": 0.68},
      {"measurement": "CL/F", "setting": "[5]; final PopPK model", "value": 447, "unit": "L/day"},
      {"measurement": "Q/F", "setting": "[5]; final PopPK model", "value": 97.2, "unit": "L/day"},
      {"measurement": "V2/F", "setting": "[5]; final PopPK model", "value": 118, "unit": "L"},
      {"measurement": "V3/F", "setting": "[5]; final PopPK model", "value": 119, "unit": "L"},
      {"measurement": "ka", "setting": "[5]; first-order absorption rate constant", "value": 3.72, "unit": "day⁻¹"},
      {"measurement": "θF1,FOOD=fasting", "setting": "[5]; [6]", "value": 0.34},
      {"measurement": "θF1,FOOD=fed", "setting": "[5]; [6]", "value": 1.23},
      {"measurement": "θF1,FOOD=high fat", "setting": "[5]; [6]", "value": 1.43},
      {"measurement": "θF1,FOOD=moderate fat", "setting": "[5]; [6]", "value": 1.31},
      {"measurement": "Variability (CV) of CL/F", "setting": "[5]; inter-individual variability", "value": "CV = 39.1%"},
      {"measurement": "Variability (CV) of F1", "setting": "[5]; inter-individual variability", "value": "CV = 31.2%"},
      {"measurement": "Variability (CV) of V2/F", "setting": "[5]; inter-individual variability", "value": "CV = 45.3%"},
      {"measurement": "ω^2CL/F", "setting": "[5]; inter-individual variance", "value": 0.15},
      {"measurement": "ω^2F1", "setting": "[5]; inter-individual variance", "value": 0.10},
      {"measurement": "ω^2V2/F", "setting": "[5]; inter-individual variance", "value": 0.21},
      {"measurement": "σ^2add", "setting": "[5]; residual variance, additive", "value": "3.07 × 10^–7"},
      {"measurement": "σ^2prop", "setting": "[5]; residual variance, proportional", "value": 0.22}
    ]}
  ]
}
